Screening results from PubChem BioAssay.
An excerpt weighted towards active compounds, which were near 2.7% of everything screened.
E-sel inducer: E-selectin induction on HUVECs; AID 686992; activation, % at 7.58 µM; P16581; HUVEC E-selectin immunofluorescence imaging; normalized: neutral wells 0, TNF-alpha wells 100; hit rate 0.37% among 260,000;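 active means mean E-selectin-positive cell signal at least 10% of the positive control, reached in at least 60% of replicates, without over 20% cell loss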
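Assay system: HUVEC primary endothelial cells. Input: 3,000 HUVEC seeded per well. Doses: one compound dose added by pin transfer. Read-out basis: % PE-positive cells. Benchmarks: TNF-alpha high, DMSO low. Detection: immunofluorescence imaging. Buffer or medium: EGM-2, gelatin.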
F508del corr: correctors of CFTR F508del function in bronchial epithelial cells. CFBE cells, YFP halide quenching; stimulated with forskolin plus potentiator P3; % fluorescence drop versus neutral controls. activity (quench increase), % at 7.58 µM. hit rate 0.36% among 350,000;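 active means mean added fluorescence quench of at least 8% versus neutral control, with both replicates also reaching 8%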;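 further: cells transiently co-express mutant CFTR-F508del with the halide-sensitive YFP; corrector assay measuring rescue of mutant channel to the surface after 24 h compound exposure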
FGF22 binding: binders of recombinant human FGF22 by thermal shift | activity (Tm shift, normalised), % at 9.99 µM | hit rate 1.5% among 340,000 | Q9HCT0 | SYPRO orange fluorescence; percent of sucrose octasulfate shift, DMSO zero;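 active means mean Tm shift, scaled 0 neutral to 100 positive control, at about 1.3% or above, every replicate too, limit read from the data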
Target sequence (Q9HCT0 whole entry, looked up): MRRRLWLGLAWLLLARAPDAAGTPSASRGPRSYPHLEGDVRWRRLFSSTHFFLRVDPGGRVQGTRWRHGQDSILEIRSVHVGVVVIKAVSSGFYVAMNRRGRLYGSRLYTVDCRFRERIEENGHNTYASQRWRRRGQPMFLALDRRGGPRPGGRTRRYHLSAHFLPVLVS
S100A4 inh HTS: S100A4-myosin IIA interaction inhibition; P26447; S100A4/TAMRA-MyoIIA peptide fluorescence polarization; inhibition, % at 10.7 µM; hit rate 0.14% among 360,000; AID 652163;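 active means mean inhibition of at least 70% across replicates, with every replicate also reaching that level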
Target sequence (P26447 whole entry, looked up): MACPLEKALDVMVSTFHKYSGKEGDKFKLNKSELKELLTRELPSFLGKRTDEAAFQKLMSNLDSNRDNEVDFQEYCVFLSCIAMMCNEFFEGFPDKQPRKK
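Assay system: human S100A4 monomer with TAMRA-labelled myosin IIA peptide / Buffer or medium: Calcium-containing HEPES buffer, pH 7.2 / Reagent: TAMRA-labelled myosin IIA heavy-chain peptide probe, 5 nM / Compound: one dose per compound / Timing: polarization read 5 min after assay mix addition, stable 5–60 min / Benchmarks: neutral control DMSO, positive control TFP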
Env fusion inh: blocks HIV Env-driven cell-cell fusion | hit rate 1.1% among 360,000 | inhibition, % at 12.3 µM | HeLa-JRFL Env/CEM21 cell fusion, luciferase | AID 651610;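 active means mean replicate inhibition score of at least 50 and every replicate individually at or above 50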;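 further: 0% = plate neutral controls and 100% = maraviroc near 300 nM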
Starred values were filed as active, the others as inactive; ? = inconclusive; / = not tested or not shown; [ ] = another dose, or the depositor's remark.

SMILES	E-sel inducer	F508del corr	FGF22 binding	S100A4 inh HTS	Env fusion inh
C[C@@H]1CN([C@@H](C)CO)S(=O)(=O)c2ccc(C#CC3CC3)cc2O[C@H]1CN(C)CC1CCOCC1	0	-4	0	3	14[16.7 µM]
C=CCN(CC=C)C(=S)Nc1ccc(OC)c(OC)c1	/	13*	0	-2	9
CCN1CCN(CC(=O)c2cc(Cl)ccc2Cl)CC1	2	0	43*	2	-4
C[C@@H]1CN([C@H](C)CO)C(=O)c2cc(NC(=O)c3ccncc3)ccc2O[C@@H](C)CCCCO[C@@H]1CN(C)S(=O)(=O)c1ccc(F)cc1	/	0	0	-22	28[16.7 µM]
COc1cccc(CN2[C@@H]3CNC[C@H]2C3c2ccc(-c3cccc(C#N)c3)cc2)c1 (stereo not given in full)	0	0	/	4	/
O=C(NCCC1=CCCCC1)C(=O)NCC1OCCCN1S(=O)(=O)c1cc(F)ccc1F (stereo not given)	/	-2	0	1	0
Cc1nc2c(o1)C(=O)c1ccccc1C2=Nc1ccccc1	0	-3	0	-3	79*
CO[C@H]1CN(C)C(=O)c2ccc(NC(=O)C3CC3)cc2OC[C@H](C)N(CC2CC2)C[C@H]1C	0	-3	0	3	/
Cn1c(=O)c2c(nc(NCCc3ccccc3)n2Cc2ccc(F)cc2)n(C)c1=O	0	2	0	-2	25
N#CC1(NC(=O)CN2C(=O)c3ccccc3C2=O)CCCCC1	50*	-1	0	-4	/
C[C@@H]1CN([C@@H](C)CO)C(=O)c2cc(NC(=O)CCC(F)(F)F)ccc2O[C@@H]1CN(C)Cc1ccc(Oc2ccccc2)cc1	0	1	0	-4	7[16.7 µM]
C[C@@H]1CCCCO[C@@H](CN(C)C(=O)c2ccccc2)[C@H](C)CN([C@H](C)CO)C(=O)c2cc(NS(=O)(=O)c3cn(C)cn3)ccc2O1	0	0	/	4	12[16.7 µM]
COC(=O)[C@H](Cc1ccccc1)NC(=O)Cn1cnc(C(=O)Nc2ccc(C)c(C)c2)n1	-2	-4	0	-2	69*
CC(=O)N1CC[C@@H]2[C@H]1c1cc(C#Cc3cccnc3)ccc1N[C@@H]2CO	1	0	0	2	/
CC(C)NC(=O)Nc1ccc2c(c1)C(=O)N([C@H](C)CO)C[C@@H](C)[C@H](CN(C)S(C)(=O)=O)OCCCC[C@@H](C)O2	/	0	0	-7	4[16.7 µM]
CCN(CC)C(=O)N1CCN(S(=O)(=O)c2ccccc2)CC1	/	1	43*	5	-63
O=C(NC(c1ccccc1)c1ccc2ccccc2n1)C1CCN(CCOc2ccc(Cl)cc2Cl)CC1 (stereo not given)	1	4	0	4	50
CC(C)NC(=O)Nc1ccc2c(c1)CC(=O)N([C@H](C)CO)C[C@H](C)[C@@H](CN(C)Cc1ccc(C(=O)O)cc1)O2	39*	0	0	11	/
CO[C@@H]1CN(C)C(=O)c2ccc(NS(=O)(=O)c3ccccc3C)cc2OC[C@@H](C)NC[C@@H]1C	0	1	0	-9	/
C=CCc1cccc(CNn2cnnc2)c1O	/	0	0	0	3
COc1ccccc1NC(=S)N(Cc1ccco1)Cc1cc2cc(C)cc(C)c2[nH]c1=O	0	10*	0	3	42
CCOc1ccc2[nH]c(C(=O)N/N=C/c3ccc(OC)cc3)cc2c1	/	18*	0	-5	-245
COc1ccc(S(=O)(=O)N(C)C[C@H]2OCCCC[C@H](C)Oc3ccc(NS(=O)(=O)c4ccc(C)cc4)cc3C(=O)N([C@@H](C)CO)C[C@@H]2C)cc1	0	6	0	-10	-10[16.7 µM]
CC1(C)C2CC=C(/C=N/NC(=O)c3ccccc3O)C1C2 (stereo not given)	0	-3	43*	0	14
Cc1ccc(S(=O)(=O)N(C)C[C@@H]2OCCCC[C@@H](C)Oc3ccc(NC(=O)Nc4ccc(C(F)(F)F)cc4)cc3C(=O)N([C@H](C)CO)C[C@H]2C)cc1	/	6	0	11	57*[16.7 µM]
SMILES	E-sel inducer	F508del corr	FGF22 binding	S100A4 inh HTS	Env fusion inh
C[C@@H]1CN([C@@H](C)CO)C(=O)Cc2cc(NS(=O)(=O)c3ccc(F)cc3)ccc2O[C@@H]1CN(C)Cc1ccc(Cl)c(Cl)c1	0	?	/	/	-5[16.7 µM]
COCCCN(C(=S)NC(=O)C12CC3CC(CC(C3)C1)C2)c1c(N)n(Cc2ccccc2)c(=O)[nH]c1=O	3	-1	0	-1	84*
N#CC1=C(SCC(=O)NC23CC4CC(CC(C4)C2)C3)NC(=O)C(C#N)C12CCCCC2 (stereo not given)	/	0	1.9*	-2	/
COc1ccc(NC(=O)Nc2ccc3c(c2)C(=O)N([C@H](C)CO)C[C@@H](C)[C@@H](CN(C)S(=O)(=O)c2ccccc2)O3)cc1	/	-2	0	-32	0[16.7 µM]
COc1ccccc1C#Cc1cnc2c(c1)C(=O)N([C@H](C)CO)C[C@H](C)[C@@H](CN(C)C(=O)CN(C)C)O2	0	-2	0	40	2[16.7 µM]
Cc1ccc(S(=O)(=O)N2C[C@H]3[C@H]4C(=O)N(c5ccccc5)C(=O)[C@H]4C[C@H](OC(=O)NCc4ccccc4)[C@@]3(O)C2)cc1	0	2	43*	-2	0
C[C@@H]1CN([C@@H](C)CO)C(=O)c2cc(NC(=O)CCC(F)(F)F)ccc2O[C@@H]1CN(C)C(=O)Nc1ccc(F)cc1	0	-1	0	96*	/
COCCNc1nc(Nc2ccc(C)cc2C)c2sccc2n1	1	10*	0	-3	-119
CO[C@@H]1CN(C)C(=O)c2cc(NS(C)(=O)=O)ccc2OC[C@H](C)NC[C@H]1C	0	-1	1	-10	-8[16.7 µM]
Cc1onc(-c2ccccc2)c1C(=O)OCc1nnc(-c2ccc([N+](=O)[O-])cc2)o1	-1	0	0	4	60*
CCN1C(=O)[C@H]2[C@@H](c3ccc(C(F)(F)F)cc3)N[C@]3(CCCN(Cc4ccccc4)C3=O)[C@H]2C1=O	/	-2	0	-3	78*
C[C@@H]1CCCCO[C@H](CN(C)C(=O)CCCN(C)C)[C@H](C)CN([C@@H](C)CO)C(=O)c2cc(NC(=O)NC3CCCCC3)ccc2O1	0	3	-1	9	-14[16.7 µM]
COc1ccc(C)cc1NC(=O)CCNS(=O)(=O)c1ccc2c(c1)CC(C)N2C(C)=O (stereo not given)	/	-1	0	2	79*
C[C@H]1CN([C@@H](C)CO)C(=O)c2cc(/C=C/c3ccccc3)cnc2O[C@H]1CN(C)S(=O)(=O)c1ccccc1	0	-2	0	4	8[16.7 µM]
CC[C@H](C)[C@H](NC(N)=O)C(=O)NCCc1ccc(OC)c(OC)c1	0	-2	43*	-6	-13
CCN[C@H]1CN(CCCOC)S(=O)(=O)c2sc(S(N)(=O)=O)cc21	2	10*	0	-4	7
Cc1ccc(SCC(=O)OCC(=O)NCc2cccs2)cc1C	-1	-4	1	3	0
O=C(c1ccc(Br)cc1)c1cc2ccc(O)cc2oc1=O	46*	-2	0	-5	0
NS(=O)(=O)c1ccc(N=NN2CCCCC2)cc1	/	5	43*	0	2
C=CCN=C1NC(c2ccc(F)cc2)C(C(=O)OC)=C(C)N1C (stereo not given)	0	1	0	-1	-6
